Source: ChEMBL document CHEMBL3853305, “Synthesis, characterization and antitubercular activities of novel pyrrolyl hydrazones and their Cu-complexes” (Eur J Med Chem, 2016)
pIC50: −log10 of the molar value. In brackets after ≈: the same amount, converted by molar mass.

How the values were obtained:
[1] = test system: Mycobacterium tuberculosis; test: Antitubercular activity against Mycobacterium tuberculosis H37Rv after 5 days by microplate alamar blue assay; format: functional; conditions: for MIC: Mycobacterium tuberculosis, H37Rv, 120 h
Summary of the method: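 Middlebrook 7H9 broth; serial dilutions of 0.2–100 μg/mL made in the plate. Incubated at 37°C for 5 days, then 1:1 alamar blue/10% Tween 80 added and incubated 24 h. MIC is the lowest concentration that prevents the blue-to-pink change. Ethambutol and rifampicin were standards.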

[2] = Cytotoxicity against human A549 cells assessed as decrease in cell viability after 72 hrs by MTT assay; format: toxicity, cell-based
Summary of the method: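 Human A549 lung adenocarcinoma cells; viability read as cellular MTT conversion to formazan in a non-radioactive cell proliferation kit. Cisplatin was the positive control. IC50 values are means ± SEM of three independent experiments.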

[3] = target: T1, Enoyl-[acyl-carrier-protein] reductase [NADH] (Mycobacterium tuberculosis, UniProt P9WGR1); test: Inhibition of His6-tagged recombinant Mycobacterium tuberculosis InhA expressed in protease-deficient Escherichia coli (BL21) using trans-2-dodecenoyl-coenzyme A as substrate assessed as NADH oxidation
T1 sequence (P9WGR1 whole entry): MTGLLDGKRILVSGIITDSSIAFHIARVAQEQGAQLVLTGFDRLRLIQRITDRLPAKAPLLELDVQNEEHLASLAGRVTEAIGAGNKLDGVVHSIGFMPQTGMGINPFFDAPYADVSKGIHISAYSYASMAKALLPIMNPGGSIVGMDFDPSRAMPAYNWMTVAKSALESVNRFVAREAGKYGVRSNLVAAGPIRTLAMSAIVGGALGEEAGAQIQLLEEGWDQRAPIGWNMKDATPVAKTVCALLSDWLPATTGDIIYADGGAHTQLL
Summary of the method: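 InhA-6xHis from E. coli BL21 (pHAT5/InhA), induced overnight with 1 mM IPTG at 20°C, purified on Ni-NTA and desalted. Assay at 25°C in 30 mM PIPES, 150 mM NaCl, pH 6.8, with 250 μM NADH, 50 μM DDCoA and 5% DMSO final. Compound screened at 50 μM. % inhibition taken from slopes with and without inhibitor. Triclosan was the reference.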

Row | Compound | -logMIC [1] | MIC [1] [µg/mL] | IC50 at 72 h [2] [µM] | pIC50 [3]
1 | C/C(=N\NC(=O)c1ccc(-n2c(C)ccc2C)cc1)C(=O)Nc1c(Cl)cccc1Cl | 4 | 100 (≈ 226 µM) | – | –
2 | C/C(CCC(=O)Nc1ccccc1F)=N\NC(=O)c1ccc(-n2cccc2)cc1 | 4.6 | 25 (≈ 63.7 µM) | – | –
3 | C/C(=N\NC(=O)c1ccc(-n2cccc2)cc1)C(=O)Nc1cccc(Br)c1 | 4.9 | 12.5 (≈ 29.4 µM) | – | –
4 | C/C(CCC(=O)Nc1cccc(Cl)c1)=N\NC(=O)c1ccc(-n2cccc2)cc1 | – | 12.5 (≈ 30.6 µM) | – | –
5 | C/C(=N\NC(=O)c1ccc(-n2cccc2)cc1)C(=O)Nc1ccc(Br)cc1 | 5.5 | 3.12 (≈ 7.34 µM) | 441 | –
6 | C/C(=N\NC(=O)c1ccc(-n2cccc2)cc1)C(=O)Nc1c(Cl)cccc1Cl | 4.6 | 25 (≈ 60.2 µM) | – | –
7 | C/C(CCC(=O)Nc1cccc(Br)c1)=N\NC(=O)c1ccc(-n2cccc2)cc1 | 4.9 | – | – | –
8 | COc1ccc(NC(=O)/C(C)=N/NC(=O)c2ccc(-n3cccc3)cc2)cc1 | 4.3 | 50 (≈ 133 µM) | – | –
9 | C/C(CCC(=O)Nc1ccccc1)=N\NC(=O)c1ccc(-n2cccc2)cc1 | 4.3 | 50 (≈ 134 µM) | – | –
10 | C/C(=N\NC(=O)c1ccc(-n2cccc2)cc1)C(=O)Nc1cccc(F)c1 | 4.58 | 12.5 (≈ 34.3 µM) | – | –
11 | C/C(CCC(=O)Nc1ccc(Br)cc1)=N\NC(=O)c1ccc(-n2cccc2)cc1 | 5.2 | 6.25 (≈ 13.8 µM) | – | –
12 | C/C(=N\NC(=O)c1ccc(-n2cccc2)cc1)C(=O)Nc1ccc(F)cc1 | 5.2 | 6.25 (≈ 17.2 µM) | – | –
13 | COc1cccc(NC(=O)/C(C)=N/NC(=O)c2ccc(-n3cccc3)cc2)c1 | 4.3 | 50 (≈ 133 µM) | – | –
14 | C/C(=N/NC(=O)c1ccc(-n2cccc2)cc1)C(N)=O | 4.3 | 50 (≈ 185 µM) | – | –
15 | C/C(=N\NC(=O)c1ccc(-n2cccc2)cc1)C(=O)Nc1cc(Br)cc(Br)c1 | 4.9 | 12.5 (≈ 24.8 µM) | – | –
16 | NNC(=O)c1ccncc1 [ISONIAZID] | – | – | > 450 | –
17 | CC[C@@H](CO)NCCN[C@@H](CC)CO [ETHAMBUTOL] | – | 0.5 (≈ 2.45 µM) | – | –
18 | CO[C@H]1/C=C/O[C@@]2(C)Oc3c(C)c(O)c4c(O)c(c(/C=N/N5CCN(C)CC5)c(O)c4c3C2=O)NC(=O)/C(C)=C\C=C\[C@H](C)[C@H](O)[C@@H](C)[C@@H](O)[C@@H](C)[C@H](OC(C)=O)[C@@H]1C [RIFAMPIN] | – | 0.4 (≈ 0.486 µM) | – | –
19 | C/C(CCC(=O)Nc1cccc(F)c1)=N\NC(=O)c1ccc(-n2cccc2)cc1 | 4.6 | 12.5 (≈ 31.9 µM) | – | –
20 | C/C(CCC(=O)Nc1ccc(Cl)cc1)=N\NC(=O)c1ccc(-n2cccc2)cc1 | 5.5 | 3.12 (≈ 7.63 µM) | 406 | –
21 | C/C(=N\NC(=O)c1ccc(-n2cccc2)cc1)C(=O)Nc1ccccc1F | 4.3 | 25 (≈ 68.6 µM) | – | –
22 | C/C(=N\NC(=O)c1ccc(-n2c(C)ccc2C)cc1)C(=O)Nc1ccc(Br)cc1 | 5.2 | 6.25 (≈ 13.8 µM) | – | –
23 | C/C(CCC(=O)Nc1ccccc1Cl)=N\NC(=O)c1ccc(-n2cccc2)cc1 | 4.6 | 25 (≈ 61.1 µM) | – | –
24 | C/C(=N\NC(=O)c1ccc(-n2cccc2)cc1)C(=O)Nc1cc(Cl)cc(Cl)c1 | 4.9 | 12.5 (≈ 30.1 µM) | – | –
25 | C/C(CCC(=O)Nc1cc(Cl)cc(Cl)c1)=N\NC(=O)c1ccc(-n2cccc2)cc1 | 4.6 | 25 (≈ 56.4 µM) | – | –
26 | COc1ccccc1NC(=O)CC/C(C)=N/NC(=O)c1ccc(-n2cccc2)cc1 | 4 | 100 (≈ 247 µM) | – | –
27 | C/C(CCC(=O)Nc1ccc(F)cc1)=N\NC(=O)c1ccc(-n2cccc2)cc1 | 5.5 | 3.12 (≈ 7.95 µM) | 438 | 5.11
28 | COc1ccc(NC(=O)/C(C)=N/NC(=O)c2ccc(-n3c(C)ccc3C)cc2)cc1 | 4.6 | 25 (≈ 61.8 µM) | – | –
